In ChEMBL document CHEMBL1124257, “An examination of O-2-isocephems as orally absorbable antibiotics” (J Med Chem, 1988):
Values after ≈ are worked out from the molar mass of the structure shown.

How the values were obtained:
Streptococcus pneumoniae [1] = experiment: Protective dose (PD50) against Streptococcus pneumoniae infected mice; assay type: functional; conditions: Streptococcus pneumoniae; read-out: PD50
In short: (§1)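 Male Swiss-Webster mice (20 ± 2 g) were challenged intraperitoneally with enough bacteria to kill untreated controls within 72 h. Drug was given orally by gavage twice: at 0 and 2 h after E. coli challenge, or at 1 and 3.5 h after S. pneumoniae challenge. PD50 is the dose in mg/kg per dose that protects 50% of animals.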

Escherichia coli [2] = experiment: Minimum inhibitory concentration (MIC) […] against Escherichia coli.; assay type: functional; conditions: Escherichia coli; read-out: MIC
In short: (§2)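 For each organism, an overnight culture was grown in Mueller-Hinton broth at 37 °C. Twofold microtiter dilutions in Nutrient Broth covered 0.005–125 µg/mL. Each well received about 10^4 organisms, and plates were incubated 18 h at 37 °C. MIC was the lowest concentration giving no visible growth.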

Proteus mirabilis = experiment: Minimum inhibitory concentration (MIC) against Proteus mirabilis by 2-fold microdilution technique.; assay type: functional; conditions: Proteus mirabilis; read-out: MIC; in short: as §2
Haemophilus influenzae = experiment: Minimum inhibitory concentration (MIC) against Haemophilus influenzae by 2-fold microdilution technique.; assay type: functional; conditions: Haemophilus influenzae; read-out: MIC; in short: as §2
Escherichia coli [3] = experiment: Minimum inhibitory concentration (MIC) against Escherichia coli by 2-fold microdilution technique.; assay type: functional; conditions: Escherichia coli; read-out: MIC; in short: as §2
Streptococcus pneumoniae [4] = experiment: Minimum inhibitory concentration (MIC) […] against Streptococcus pneumoniae.; assay type: functional; conditions: Streptococcus pneumoniae; read-out: MIC; in short: as §2
Escherichia coli [5] = experiment: Protective dose (PD50) against Escherichia coli infected mice; assay type: functional; conditions: read-out: PD50; in short: as §1
Klebsiella pneumoniae = experiment: Minimum inhibitory concentration (MIC) against Klebsiella pneumoniae by 2-fold microdilution technique.; assay type: functional; conditions: Klebsiella pneumoniae; read-out: MIC; in short: as §2
Enterococcus faecalis = experiment: Minimum inhibitory concentration (MIC) against Streptococcus faecalis by 2-fold microdilution technique.; assay type: functional; conditions: Enterococcus faecalis; read-out: MIC; in short: as §2
Streptococcus pneumoniae [6] = experiment: Minimum inhibitory concentration (MIC) against Streptococcus pneumoniae by 2-fold microdilution technique; assay type: functional; conditions: Streptococcus pneumoniae; read-out: MIC; in short: as §2
Streptococcus pyogenes = experiment: Minimum inhibitory concentration (MIC) against Streptococcus pyogenes by 2-fold microdilution technique; assay type: functional; conditions: Streptococcus pyogenes; read-out: MIC; in short: as §2
Staphylococcus aureus = experiment: Minimum inhibitory concentration (MIC) against Staphylococcus aureus by 2-fold microdilution technique.; assay type: functional; conditions: Staphylococcus aureus; read-out: MIC; in short: as §2
Mus musculus [7] = experiment: Area under curve(AUC) was measured in mice after oral administration.; assay type: ADME, organism-based; design: concentration or dose not given beside the values; unit not given here; conditions: in vivo
In short: (§3)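 Male Swiss-Webster mice (20 ± 2 g) were given a single 50 mg/kg oral dose by gavage. Blood concentrations and urine levels were measured by microbiological assay, and urinary recovery was taken over 0–6 h.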

[8] = Cmax was measured in mice after an oral dose of 50 mg/kg.; assay type: ADME, organism-based; design: dose 50 mg/kg, route oral; conditions: mouse, in vivo; in short: as §3
[9] = Half life was measured.; assay type: ADME; in short: as §3
Mus musculus [10] = organism: Mus musculus; experiment: Percentage of dose recovered after 0-6 hr in the urine of mice was measured.; assay type: ADME, organism-based; conditions: in vivo; in short: as §3
Mus musculus [11] = experiment: Area under curve(AUC) was measured in mice after oral administration (50 mg/kg); assay type: ADME, organism-based; conditions: in vivo; in short: as §3

Structure (SMILES)	ED50 (Streptococcus pneumoniae [1]) [mg/kg]	MIC (Escherichia coli [2]) [µg/mL]	MIC (Proteus mirabilis) [µg/mL]	MIC (Haemophilus influenzae) [µg/mL]	MIC (Escherichia coli [3]) [µg/mL]	MIC (Streptococcus pneumoniae [4]) [µg/mL]	ED50 (Escherichia coli [5]) [mg/kg]	MIC (Klebsiella pneumoniae) [µg/mL]	MIC (Enterococcus faecalis) [µg/mL]	MIC (Streptococcus pneumoniae [6]) [µg/mL]	MIC (Streptococcus pyogenes) [µg/mL]	MIC (Staphylococcus aureus) [µg/mL]	AUC (Mus musculus [7])	Cmax [8] [ng/mL]	half-life [9] [min]	Urinary recovery (% of dose, 0-6 h) (Mus musculus [10]) [%]	AUC (Mus musculus [11]) [µg/mL]
CC1=C(C(=O)O)N2C(=O)[C@@H](NC(=O)[C@H](N)c3ccc(O)cc3)[C@H]2CO1	2.1	8 (≈ 23 µM)	4 (≈ 11.5 µM)	8 (≈ 23 µM)	8 (≈ 23 µM)	0.13 (≈ 0.374 µM)	11	8 (≈ 23 µM)	16 (≈ 46.1 µM)	0.13 (≈ 0.374 µM)	0.13 (≈ 0.374 µM)	1 (≈ 2.88 µM)					
C=CC1=C(C(=O)O)N2C(=O)[C@@H](NC(=O)[C@H](N)c3ccc(O)cc3)[C@H]2SC1			4 (≈ 10.7 µM)		4 (≈ 10.7 µM)			16 (≈ 42.6 µM)	2 (≈ 5.33 µM)	0.03 (≈ 0.0799 µM)	0.03 (≈ 0.0799 µM)	0.25 (≈ 0.666 µM)	21	22000	29		
C=CCC1=C(C(=O)O)N2C(=O)[C@@H](NC(=O)[C@H](N)c3ccc(O)cc3)[C@H]2SC1			1 (≈ 2.57 µM)	1 (≈ 2.57 µM)	4 (≈ 10.3 µM)			4 (≈ 10.3 µM)	18 (≈ 46.2 µM)	0.03 (≈ 0.077 µM)	0.016 (≈ 0.0411 µM)	0.13 (≈ 0.334 µM)	41	45000	34	79	
N[C@@H](C(=O)N[C@@H]1C(=O)N2C(C(=O)O)=C(C3CC3)OC[C@H]12)c1ccc(O)cc1	3.6	4 (≈ 10.7 µM)	2 (≈ 5.36 µM)	8 (≈ 21.4 µM)	4 (≈ 10.7 µM)	0.03 (≈ 0.0804 µM)	> 50	16 (≈ 42.9 µM)	1 (≈ 2.68 µM)	0.03 (≈ 0.0804 µM)	0.016 (≈ 0.0429 µM)	0.25 (≈ 0.67 µM)					
C=CC1=C(C(=O)O)N2C(=O)[C@@H](NC(=O)[C@H](N)c3ccc(O)cc3)[C@H]2CO1	0.8	2 (≈ 5.57 µM)	0.5 (≈ 1.39 µM)	1 (≈ 2.78 µM)	2 (≈ 5.57 µM)	0.03 (≈ 0.0835 µM)	2.1	8 (≈ 22.3 µM)	0.5 (≈ 1.39 µM)	0.03 (≈ 0.0835 µM)	0.016 (≈ 0.0445 µM)	0.13 (≈ 0.362 µM)		26000	39	73	30
N[C@@H](C(=O)N[C@@H]1C(=O)N2C(C(=O)O)=C(/C=C/C(F)(F)F)OC[C@H]12)c1ccc(O)cc1	> 12.5	4 (≈ 9.36 µM)	16 (≈ 37.4 µM)	2 (≈ 4.68 µM)	4 (≈ 9.36 µM)	0.016 (≈ 0.0374 µM)	> 50	16 (≈ 37.4 µM)	0.13 (≈ 0.304 µM)	0.016 (≈ 0.0374 µM)	0.008 (≈ 0.0187 µM)	0.5 (≈ 1.17 µM)					
CCCC1=C(C(=O)O)N2C(=O)[C@@H](NC(=O)[C@H](N)c3ccc(O)cc3)[C@H]2CO1			4 (≈ 10.7 µM)		2 (≈ 5.33 µM)			16 (≈ 42.6 µM)	0.03 (≈ 0.0799 µM)	0.008 (≈ 0.0213 µM)	0.004 (≈ 0.0107 µM)	0.06 (≈ 0.16 µM)					
N[C@@H](C(=O)N[C@@H]1C(=O)N2C(C(=O)O)=COC[C@H]12)c1ccc(O)cc1	33	4 (≈ 12 µM)	4 (≈ 12 µM)	2 (≈ 6 µM)	4 (≈ 12 µM)	1 (≈ 3 µM)	6.2	8 (≈ 24 µM)	32 (≈ 96 µM)	1 (≈ 3 µM)	0.25 (≈ 0.75 µM)	1 (≈ 3 µM)					
